The data set deals with MS2 coat protein. Description: apparent Kd, MS2 coat protein; higher = weaker binding; RNA-MaP array; FMN 200 µM where present. In short, it runs like this: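 On Illumina sequencing-chip clusters, designs were transcribed by stalled E. coli RNA polymerase and titrated with SNAP-549-labelled MS2 coat protein (0.7 or 1.5 nM, doubling to 3 µM), without and then with constant ligand, in 100 mM Tris-HCl pH 7.5, 80 mM KCl, 4 mM MgCl2, BSA, DTT, yeast tRNA and Tween-20. Apparent Kd is the median of filtered per-cluster curve fits to green signal normalised to red-channel RNA signal and control-cluster median Fmax.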

Where [1] appears, read: designed as: OFF switch for flavin mononucleotide, no ligand.
The mark [2] stands for this setting: ligand present: flavin mononucleotide, designed as: OFF switch for flavin mononucleotide.
The mark [3] stands for this setting: designed as: ON switch for flavin mononucleotide, no ligand.
Where [4] appears, read: ligand present: flavin mononucleotide, designed as: ON switch for flavin mononucleotide.

Results on 24 sequences are retold here after the EternaBench riboswitch data.

Regarding “CGCCAUUUAACAACGGCGCGGUCGAGAAGGGUACAUGAGGAUCACCCAUGUCACGUUCCUCCUGUACAGGAUAUCGUACGGGUA”, the “apparent Kd” value was determined as 67 nM under setting [1] and 146 nM under setting [2].

“CGCUCAAUUCAGAAGGAUAGAAUCAGAAGGCGUAACAUGAGGAUCACCCAUGUAUAGAAGUGUAACGAGGAUAUGAAUUGAGCG”: the “apparent Kd” value under setting [1] is 11.5 nM and the “apparent Kd” value under setting [2] is 10.2 nM.

Take “UCCUCGAUGUAGAAGGCCGCGUCCGGCUCACGCGGAGGAUAUACAUGAGGAUCACCCAUGUGUCUGUGCCUUAUAUGGUACGGA”: the “apparent Kd” value is, setting by setting: under setting [1], 111 nM; under setting [2], 10.5 nM.

Consider “UUAUUAUAUGUAGGAUAUGCAUAUUAUUAUUAUGCAGAAGGACAUGAGGAUCACCCAUGUAUAUUAUUAUUAUAUGUUAUAUAU”, for which the “apparent Kd” value runs as follows: under setting [1], 25.5 nM; under setting [2], 36.9 nM.

For “AGUUGGCGAGGAUAUACAUGAGGAUCACCCAUGUGAAGAAGAAUAGUGAGGAAGAAAAGUAGAAGGCGCUGACA”, the “apparent Kd” value under setting [1] was 47 nM and the “apparent Kd” value under setting [2] stood at 260 nM.

Regarding “GAGCGAAAGCUCAAUGUCGAUAGCAGAAGGACGUGAAAACAUGAAAACACAUGAGGAUCACCCAUGUAGGAUAUGCUAUCGACU”, the “apparent Kd” value under setting [1] was found to be 11.2 nM and the “apparent Kd” value under setting [2] came to 27.6 nM.

Take “AAAAAACAUGAGGAUCACCCAUGUGAGGAUAUGCUAAAAAAAUCCGCAUGAAAAAAUAGCAGAAGGCACAUAAA”: the “apparent Kd” value is 32.9 nM under setting [1] and 106 nM under setting [2].

For the sequence “CUGAGCCUAGGAUAUACUGGCUGUAAGCUUGAUGCCUGCACACAUGAGGAUCACCCAUGUAGAAGGAGGCCAGG”, the “apparent Kd” value by setting is: under setting [1], 17.2 nM; under setting [2], 21.1 nM.

For the sequence “UUUUCGAACCGAGGAUAUCCUUAUAAGAAACAUGAGGAUCACCCAUGUAAAGGGAAUUAUUUGUAGGAGAAGGCGGAUUUUGUU”, the “apparent Kd” value by setting is: under setting [3], 44.4 nM; under setting [4], 29.9 nM.

In the case of “GUCGUGUGAGGAUAUCGAUUAUGGAAGUCUAGAUCCAUACGCGAGAAGGCACAUGAGGAUCACCCAUGUAAUGG”, the “apparent Kd” value is, setting by setting: under setting [1], 337 nM; under setting [2], 96.1 nM.

For “UUAACUCAUGUAGGAUAUGCAUGGCGAAGCUACGCAGAAGGACAUGAGGAUCACCCAUGUUCUAGCGUCUGAAUACAGAUGCAA”, the “apparent Kd” value amounted to 53.7 nM under setting [1] and 303 nM under setting [2].

Turning to “CAAACGUGAGGAUAUACAUGAGGAUCACCCAUGUGCUCCUCUAAACUGAAGAAGUAAUGUAGAAGGCACGUUUG”, the “apparent Kd” value runs as follows: under setting [1], 39.2 nM; under setting [2], 17.7 nM.

With “AUCAGCUCGUCAGGAUAUACGUCACUGCGACAGCAGUGUGGUAAGAUCACAUGAGGAUCACCCAUGUAGAAGGGACGAGCUGAU”, the “apparent Kd” value under setting [1] worked out at 14.2 nM and the “apparent Kd” value under setting [2] is 297 nM.

Turning to “AUACGGGCCCAGAAGGUGCCAGCGAGAGCUGCACAUGAGGAUCACCCAUGUUGUCGGUGACGACGCAAGGAUAUGGGCCCGUAU”, the “apparent Kd” value under setting [3] is 23.4 nM and the “apparent Kd” value under setting [4] is 6.63 nM.

In the case of “AACGCGUCAGGAUAUGCCAUAAAUUACCUAAUACGACCAUAGCAGAAGGGACAUGAGGAUCACCCAUGUAAAUA”, the “apparent Kd” value reads like this: under setting [1], 36.2 nM; under setting [2], 28.8 nM.

“GACUUGUCAGGAUAUCUUACAUAAACAUCGUAGUUACAAUUGGAGAAGGGACAUGAGGAUCACCCAUGUUUGGC”: the “apparent Kd” value runs as follows: under setting [1], 28 nM; under setting [2], 25.4 nM.

With “UGUAUUAAUGGAGGAUAUCGAUAUCAAACAUGAGGAUCACCCAUGUUGAGGAUCACCCAUGUCCAUGAGAAGGCUGGCGUACUU”, the “apparent Kd” value is, setting by setting: under setting [3], 30.4 nM; under setting [4], 29.2 nM.

For the sequence “UUUCGGUGGCUGGAGGAUAUCCUGGUUGUUACAUGAGGAUCACCCAUGUGCCGCGCGGUGCGCUGGGAGAAGGCCGGCGGCCCUU”, the “apparent Kd” value under setting [3] came to 37.7 nM and the “apparent Kd” value under setting [4] was 16.1 nM.

On to “UCAUGGUAGCAGGAUAUGCUAUUUAUUUUUUAUGCAGAAGGGCUUACAUGAGGAUCACCCAUGUGUUAGGUUUA”, for which the “apparent Kd” value came out at 113 nM under setting [1] and 25.2 nM under setting [2].

Regarding “AUCAUCUUGUCAGGAUAUGCGUGUCAACGAAAGUAGACAAUCUUGAUAACAUGAGGAUCACCCAUGUAGAAGGGACGAGAUGAU”, the “apparent Kd” value reads like this: under setting [1], 21 nM; under setting [2], 21.9 nM.

“AGUUAAUAUCGAGGAUAUCCUCAUAGACAUGAGGAUCACCCAUGUUAACAUGGAGAAGGCGAUAUUAACAGCAUGUUACAUGCA”: the “apparent Kd” value by setting is: under setting [3], 231 nM; under setting [4], 26.8 nM.

Take “CUUUUGUGAGGAUAUUAGUAGUAAAUAAAUAAAAUUACUACUGAGAAGGCACAUGAGGAUCACCCAUGUUUCUC”: the “apparent Kd” value reads like this: under setting [1], 32.4 nM; under setting [2], 284 nM.

As to “ACUGCAUAGUCAGGAUAUGCAAAAGCAGAUGCAAAGCAUCUGAACAACACAUGAGGAUCACCCAUGUAGAAGGGACUGUGCAGU”, the “apparent Kd” value was 23.3 nM under setting [1] and 22.4 nM under setting [2].

On to “GGUGCGUAUGUGAGGAUAUGCUGGUCCUUGGAUCGGCAGAAGGCACAUGAGGAUCACCCAUGUGGUGUCGUACC”, for which the “apparent Kd” value is 339 nM under setting [1] and 24.4 nM under setting [2].

In general, apparent Kd refers to a dissociation constant that holds for the conditions of the assay.
